From ChEMBL document CHEMBL4196155 (J Med Chem, 2018)
Activity calls are given as the source filed them. The calls are words filed in the database; no cut-off is given here.

Legend:
Oryctolagus cuniculus [1] = test: Reduction in hypertonic saline solution-induced elevated intraocular pressure in New Zealand White rabbit at 1 mM dosed topically before hypertonic saline solution injection measured after 240 mins; type: functional, organism-based
Summary of the method: (§1)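 Male SPF New Zealand albino rabbits, 2–2.5 kg, four per compound. 0.05 mL of 1 mM solution in 0.9% NaCl, 0.1% DMSO, 0.1% EtOH was dropped into one eye, vehicle into the other, before intravitreal 0.1 mL 5% hypertonic saline. IOP was read by tonometry after oxybuprocaine 0.2% once the rise had stabilised at 30–40 mm Hg, then after treatment. Analysis by 2-way ANOVA with Bonferroni.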

[2] = biological target: T1, Melatonin receptor type 1B (Homo sapiens, UniProt P49286); test: biochemical
T1 sequence (P49286 whole entry): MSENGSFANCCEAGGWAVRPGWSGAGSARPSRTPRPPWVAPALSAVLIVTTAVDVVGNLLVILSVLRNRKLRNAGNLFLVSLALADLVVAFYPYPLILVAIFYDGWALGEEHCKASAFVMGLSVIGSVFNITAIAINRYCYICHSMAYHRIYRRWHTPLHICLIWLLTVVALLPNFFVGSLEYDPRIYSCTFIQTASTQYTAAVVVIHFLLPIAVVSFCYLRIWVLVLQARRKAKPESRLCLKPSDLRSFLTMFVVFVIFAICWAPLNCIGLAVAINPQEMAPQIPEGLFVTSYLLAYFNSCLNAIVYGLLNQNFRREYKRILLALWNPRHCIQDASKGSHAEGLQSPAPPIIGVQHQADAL

[3] = biological target: T2, Melatonin receptor type 1A (Homo sapiens, UniProt P48039); test: Intrinsic agonist activity at human MT1 receptor expressed in […] NIH/3T3 cell membranes assessed as induction of G protein activation incubated for 30 mins by [35S]GTPgammaS binding assay relative to melatonin; type: functional
T2 sequence (P48039 whole entry): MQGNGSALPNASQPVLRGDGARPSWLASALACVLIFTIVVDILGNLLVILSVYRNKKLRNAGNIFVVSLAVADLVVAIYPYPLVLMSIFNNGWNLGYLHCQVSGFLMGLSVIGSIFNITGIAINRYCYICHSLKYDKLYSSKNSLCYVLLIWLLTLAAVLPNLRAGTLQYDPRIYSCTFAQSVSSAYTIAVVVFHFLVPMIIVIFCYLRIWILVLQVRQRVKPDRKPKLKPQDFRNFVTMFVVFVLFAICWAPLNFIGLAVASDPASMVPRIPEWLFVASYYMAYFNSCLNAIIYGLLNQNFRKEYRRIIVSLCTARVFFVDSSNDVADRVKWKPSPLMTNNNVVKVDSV
Summary of the method: (§2)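 NIH3T3 membranes bearing cloned human MT1 or MT2 (15–25 μg protein) incubated 30 min at 30 °C with [35S]GTPγS 0.3–0.5 nM, GDP 50 μM, NaCl 100 mM, MgCl2 3 mM. […] Maximal stimulation above basal was divided by that of 100 nM MLT in the same experiment. Run in triplicate.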

[4] = biological target: T2, Melatonin receptor type 1A; test: biochemical
Oryctolagus cuniculus [5] = test: Reduction in hypertonic saline solution-induced elevated intraocular pressure in New Zealand White rabbit at 1 mM dosed topically before hypertonic saline solution injection measured after 120 mins; type: functional, organism-based; summary of the method: as §1
[6] = biological target: T3, Melatonin receptor type 1B (Homo sapiens) (UniProt P49286); test: Intrinsic agonist activity at human MT2 receptor expressed in […] NIH/3T3 cell membranes assessed as induction of G protein activation incubated for 30 mins by [35S]GTPgammaS binding assay relative to melatonin; type: functional; summary of the method: as §2
T3 sequence (whole entry): T1 sequence (P49286 whole entry)

[7] = biological target: T4, Fatty-acid amide hydrolase 1 (Rattus norvegicus, UniProt P97612); test: Inhibition of FAAH1 in Wistar rat brain homogenates using [3H]anandamide as substrate incubated for 30 mins by liquid scintillation counting method
T4 sequence (P97612 whole entry): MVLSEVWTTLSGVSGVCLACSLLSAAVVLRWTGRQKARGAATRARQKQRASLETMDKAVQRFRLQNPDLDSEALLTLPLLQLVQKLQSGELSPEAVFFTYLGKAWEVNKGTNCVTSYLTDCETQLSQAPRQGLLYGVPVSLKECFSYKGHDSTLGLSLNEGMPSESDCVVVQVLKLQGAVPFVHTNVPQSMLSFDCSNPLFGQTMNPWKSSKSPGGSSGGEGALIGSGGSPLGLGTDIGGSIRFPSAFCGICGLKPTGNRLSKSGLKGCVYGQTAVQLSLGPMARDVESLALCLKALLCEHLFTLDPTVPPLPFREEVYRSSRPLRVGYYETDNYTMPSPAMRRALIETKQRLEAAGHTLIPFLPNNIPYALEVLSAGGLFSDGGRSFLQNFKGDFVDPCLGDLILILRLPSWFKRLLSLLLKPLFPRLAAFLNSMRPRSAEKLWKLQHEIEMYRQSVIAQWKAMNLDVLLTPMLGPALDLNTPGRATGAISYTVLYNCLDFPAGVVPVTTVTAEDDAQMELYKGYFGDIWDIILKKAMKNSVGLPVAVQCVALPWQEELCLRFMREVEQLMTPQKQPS
Summary of the method: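 Wistar rat brain homogenised in ice-cold Tris 50 mM pH 7.5 with 0.32 M sucrose, spun 1,000 × g 10 min at 4 °C; supernatant used. Homogenate (50 μg protein) incubated 30 min at 37 °C in Tris 50 mM pH 7.5, 0.05% fatty-acid-free BSA, 10 μM anandamide plus [3H]anandamide (20,000 cpm), varying compound concentrations, final DMSO 1%. Stopped with CHCl3/MeOH 1:1; aqueous [3H]ethanolamine counted. IC50 from at least two determinations.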

Oryctolagus cuniculus [8] = test: Reduction in hypertonic saline solution-induced elevated intraocular pressure in New Zealand White rabbit at 1 mM dosed topically before hypertonic saline solution injection measured after 60 mins; type: functional, organism-based; summary of the method: as §1

SMILES | Activity (Oryctolagus cuniculus [1]) | Ki [2] [nM] | Intrinsic activity [3] | Ki [4] [nM] | Activity (Oryctolagus cuniculus [5]) | Intrinsic activity [6] | IC50 [7] [nM] | Activity (Oryctolagus cuniculus [8])
CC(=O)NCCc1c(Br)[nH]c2ccc(OCCCCCCNC(=O)Oc3cccc(-c4ccccc4)c3)cc12 | Active | 1.7 | 0.73 | 0.776 | Active | 0.97 | 0.85 | –
CC(=O)NCCN(C)c1cccc(OCCCCOc2cccc(O)c2)c1 | – | 603 | 0.27 | 186 | – | 0.18 | – | –
CC(=O)NCCN(C)c1cccc(OCCCCOc2cccc(OC(=O)NC3CCCCC3)c2)c1 | – | 53.7 | 0.07 | 34.7 | – | 0.05 | 184 | –
CC(=O)NCCN(C)c1cccc(OCCCCCCNC(=O)Oc2cccc(-c3cccc(C(N)=O)c3)c2)c1 | – | 15.5 | 0.79 | 38.9 | Active | 1.01 | 0.43 | inactive
CC(=O)NCCN(C)c1cccc(OCCCCCCN)c1 | – | 398 | 0.34 | 447 | – | 0.08 | – | –
CC(=O)NCCN(C)c1cccc(OCCCCCCCCNC(=O)Oc2cccc(-c3ccccc3)c2)c1 | – | 32.4 | 0.85 | 31.6 | Active | 0.96 | 0.63 | inactive
CC(=O)NCCN(C)c1cccc(OCCCCCCNC(=O)Oc2cccc(-c3cccc(O)c3)c2)c1 | – | 26.9 | 0.89 | 29.5 | Active | 0.94 | 0.36 | inactive
CC(=O)NCCN(C)c1cccc(OCCCCNC(=O)Oc2cccc(-c3ccccc3)c2)c1 | – | 44.7 | 0.64 | 12.9 | – | 0.39 | 1.45 | –
CC(=O)NCCN(C)c1cccc(OCCCCN)c1 | – | 12900 | 0.32 | 3090 | – | 0.35 | – | –
CC(=O)NCCc1c[nH]c2ccc(OCCCCCCCCNC(=O)Oc3cccc(-c4ccccc4)c3)cc12 | inactive | 6.31 | 0.73 | 4.9 | inactive | 0.53 | 4 | Active
CCC(=O)NCCN(C)c1cccc(OCCCCCCNC(=O)Oc2cccc(-c3ccccc3)c2)c1 | – | 19.1 | 0.77 | 16.2 | – | 0.88 | 3.07 | –
CC(=O)NCCc1c[nH]c2ccc(OCCCCCCNC(=O)Oc3cccc(-c4ccccc4)c3)cc12 | inactive | 4.57 | 0.73 | 6.03 | inactive | 1.02 | 2.38 | Active
CC(=O)NCCN(C)c1cccc(OCCCCCCNC(=O)Oc2cccc(-c3ccccc3)c2)c1 | – | 33.1 | 0.7 | 21.4 | – | 0.75 | 1.34 | –
CC(=O)NCCN(C)c1cccc(OCCCCCCOc2cccc(OC(=O)NC3CCCCC3)c2)c1 | – | 295 | 0.71 | 27.5 | – | 0.71 | 197 | –
CC(=O)NCCN(C)c1cccc(OCCCCCCOc2cccc(O)c2)c1 | – | 331 | 0.62 | 58.9 | – | 0.57 | – | –
NC(=O)c1cccc(-c2cccc(OC(=O)NC3CCCCC3)c2)c1 | – | – | – | – | inactive | – | – | Active
COc1ccc2[nH]cc(CCNC(C)=O)c2c1 | – | – | – | – | inactive | – | – | Active
